Measurements as given in ChEMBL document CHEMBL2396601, “Synthesis and antiprotozoal activity of dicationic m-terphenyl and 1,3-dipyridylbenzene derivatives” (J Med Chem, 2013).

What was measured:
L6 = assay: Cytotoxicity against rat L6 cells after 72 hrs by Alamar Blue assay; type: cell-based; conditions: L6, 72 h
Summary of the method: (§1)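 Uses T. b. rhodesiense STIB900, T. cruzi Tulahuen C2C4 LacZ intracellular amastigotes, or L6 rat myoblasts depending on line.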

[1] = Selectivity index, ratio of IC50 for rat L6 cells to IC50 for Trypanosoma cruzi Tulahuen C2C4; type: toxicity, cell-based; conditions: read-out: Ratio IC50
Summary of the method: (§2)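 Selectivity index is IC50 against L6 rat myoblast cells divided by IC50 against the named parasite.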

Trypanosoma cruzi = assay: Antiprotozoal activity against intracellular amastigote form of Trypanosoma cruzi Tulahuen C2C4 expressing LacZ infected in rat L6 cells after 48 hrs; type: functional, organism-based; conditions: Tulahuen C2C4, L6, 48 h; summary of the method: as §1
[2] = Selectivity index, ratio of IC50 for rat L6 cells to IC50 for Plasmodium falciparum K1; type: toxicity, cell-based; conditions: for selectivity ratio: L6 cells, read-out: Ratio IC50; summary of the method: as §2
Plasmodium falciparum = assay: Antiprotozoal activity against chloroquine-resistant Plasmodium falciparum K1 after 48 hrs by [3H]-hypoxanthine incorporation assay; type: functional, organism-based; conditions: Plasmodium falciparum, K1
[3] = Selectivity index, ratio of IC50 for rat L6 cells to IC50 for Trypanosoma brucei rhodesiense STIB900; type: toxicity, cell-based; conditions: for selectivity ratio: L6 cells, read-out: Ratio IC50; summary of the method: as §2
[4] = tested on: Trypanosoma brucei rhodesiense; assay: Antiprotozoal activity against Trypanosoma brucei rhodesiense STIB900 after 72 hrs by Alamar Blue assay; type: functional, organism-based; conditions: Trypanosoma brucei, STIB900, 72 h; summary of the method: as §1
[5] = tested on: Trypanosoma brucei rhodesiense; assay: Antiprotozoal activity against Trypanosoma brucei rhodesiense STIB900 infected in NMRI mouse assessed as host mean survival days at 5 mg/kg, ip qd for 4 days; type: functional; conditions: route intraperitoneal
Summary of the method: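 Acute-stage HAT mouse model infected with STIB900. Cure means survival to 60 days after infection with no parasitemia relapse. Mean survival days are counted from infection and use every mouse: relapsed mice, plus cured mice entered as >60 days.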

| SMILES | IC50 (L6) | selectivity ratio [1] | IC50 (Trypanosoma cruzi) | selectivity ratio [2] | IC50 (Plasmodium falciparum) | selectivity ratio [3] | IC50 [4] | MSD [5] | Ratio IC50 ([2]; l6) | Ratio IC50 ([3]; l6) |
| --- | --- | --- | --- | --- | --- | --- | --- | --- | --- | --- |
| O=C(Cn1ccnc1[N+](=O)[O-])NCc1ccccc1 [BENZNIDAZOLE] | > 150000 nM | 115 | 1300 nM |  |  |  |  |  |  |  |
| N=C(N)c1ccc(-c2cc(Cl)cc(-c3cccc(C(=N)N)c3)c2)cc1 | 12700 nM | < 1 | 46600 nM | 1250 | 10 nM | 130 | 97 nM |  |  |  |
| c1cc(C2=NCCN2)cc(-c2cccc(-c3cccc(C4=NCCN4)c3)c2)c1 | 31700 nM | 2 | 20400 nM | 51 | 619 nM | 20 | 1600 nM |  |  |  |
| CC1(C)CN=C(c2cccc(-c3cccc(-c4cccc(C5=NCC(C)(C)CN5)c4)c3)c2)NC1 | 56600 nM | 1 | 45400 nM | 9500 | 6 nM | 70 | 809 nM |  |  |  |
| N=C(N)c1cccc(-c2cc(Cl)cc(-c3cccc(C(=N)N)c3)c2)c1 | 30900 nM | < 1 | 50200 nM | 944 | 33 nM | 709 | 44 nM |  |  |  |
| COc1cc(-c2ccc(C(=N)N)cc2)cc(-c2ccc(C(=N)N)cc2)c1.Cl.Cl | 33000 nM | < 1 | 59100 nM | 693 | 48 nM | 7270 | 5 nM | >38 days |  |  |
| CCN(CC)CCCC(C)Nc1ccnc2cc(Cl)ccc12 (stereo not given) [CHLOROQUINE] | 76500 nM |  |  |  |  |  |  |  |  |  |
| N=C(N)c1ccc(OCCCCCOc2ccc(C(=N)N)cc2)cc1 [PENTAMIDINE] |  |  |  |  |  |  |  | >38 days |  |  |
| CC(C)NC(=N)c1cccc(-c2cccc(-c3cccc(C(=N)NC(C)C)c3)c2)c1 | > 150000 nM | > 1 | 141000 nM | > 4190 | 31 nM | > 243 | 617 nM |  |  |  |
| N=C(N)c1cncc(-c2cccc(-c3cncc(C(=N)N)c3)c2)c1 | > 150000 nM |  | > 150000 nM | > 2580 | 58 nM | > 285 | 527 nM |  |  |  |
| CC1(C)CN=C(c2ccc(-c3cc(-c4ccc(C5=NCC(C)(C)CN5)cc4)cc([N+](=O)[O-])c3)cc2)NC1 | > 150000 nM |  | > 150000 nM | > 46800 | 3 nM | > 217 | 692 nM |  |  |  |
| Cl.Cl.N=C(N)c1ccc(-c2cc(O)cc(-c3ccc(C(=N)N)cc3)c2)cc1 | > 150000 nM | < 1 | > 150000 nM | > 3950 | 38 nM | > 37500 | 4 nM | >41.25 days |  |  |
| C[C@@H]1CC[C@H]2[C@@H](C)C(=O)O[C@@H]3O[C@@]4(C)CC[C@@H]1[C@]32OO4 [ARTEMISININ] | 150000 nM |  |  | 34900 | 4 nM |  |  |  |  |  |
| N=C(N)c1ccnc(-c2cccc(-c3cc(C(=N)N)ccn3)c2)c1 | > 150000 nM |  | > 150000 nM | > 1940 | 77 nM | > 128 | 1170 nM |  |  |  |
| N=C(N)c1ccc(-c2ccc(-c3ccc(C(=N)N)cc3)o2)cc1 [FURAMIDINE] |  |  | 23300 nM |  | 14 nM |  | 3 nM | >46 days |  |  |
| CC(=O)O.N=C(N)c1ccc(-c2cccc(-c3ccc(C(=N)N)cn3)c2)nc1 | > 150000 nM |  | > 150000 nM |  | 45 nM |  | 22 nM | >60 days | > 3339 | > 6856 |
| CC1(C)CN=C(c2ccc(-c3cccc(-c4ccc(C5=NCC(C)(C)CN5)cc4)c3)cc2)NC1 | 122000 nM | < 1 | 151000 nM | 49300 | 2 nM | 871 | 140 nM |  |  |  |
